Experimental data taken from ChEMBL document CHEMBL4152376, “Optimization of 8-Hydroxyquinolines as Inhibitors of Catechol O-Methyltransferase” (J Med Chem, 2018).

How the values were obtained:
[1] = target: T1, Catechol O-methyltransferase (Homo sapiens, UniProt P21964); assay: Inhibition of c-terminal hexa-His tagged human S-COMT expressed in HEK293-6E cell membrane homogenate using 7,8-dihydroxy-4-methylcoumarin as substrate after 1 hr in presence of SAM by MTase glo methyltransferase assay
T1 sequence (P21964 whole entry): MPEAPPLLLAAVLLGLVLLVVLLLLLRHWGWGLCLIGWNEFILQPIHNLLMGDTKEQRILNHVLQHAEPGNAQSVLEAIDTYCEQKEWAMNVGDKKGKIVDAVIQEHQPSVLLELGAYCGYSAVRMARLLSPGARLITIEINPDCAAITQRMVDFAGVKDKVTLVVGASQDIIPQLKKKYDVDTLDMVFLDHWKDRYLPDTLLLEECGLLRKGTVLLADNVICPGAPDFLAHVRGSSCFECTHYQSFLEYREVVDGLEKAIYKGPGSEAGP
Summary of the method: (§1)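 His6-tagged S-COMT (human or rat), expressed in 293-6E cells and purified by Ni-NTA and size exclusion, 1 ng per well. 20 µM SAM and 10 µM 7,8-dihydroxy-4-methylcoumarin in pH 6.9 Tris/MgCl2/DTT buffer, 1.5% DMSO. 1 h at 37 °C, then MTase-Glo luminescence read against a SAH standard curve. […] 4-parameter IC50; triplicate wells, three runs.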

[2] = target: T1, Catechol O-methyltransferase; assay: Inhibition of c-terminal hexa-His tagged human MB-COMT expressed in HEK293 cell membrane homogenate using norepinephrine as substrate after 1 hr in presence of SAM by MTase glo methyltransferase assay
Summary of the method: (§2)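 Membrane homogenate of HEK293 cells expressing C-terminal His6 MB-COMT (human about 7 ng, rat about 4 ng per well, protein by Bradford […]). 20 µM SAM and 7 µM norepinephrine in 50 mM Tris, 5–10 mM MgCl2, 2.5 mM DTT, pH 6.9, final DMSO 1.5%. 1 h at 37 °C, then MTase-Glo luminescence. […] 4-parameter IC50 fit; triplicate points, three experiments.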

[3] = target: T1, Catechol O-methyltransferase; assay: Inhibition of c-terminal hexa-His tagged human MB-COMT (unknown origin)
[4] = Half life in rat at 1 mg/kg, iv or 3/10 mg/kg, po; type: ADME, organism-based; conditions: in vivo
Summary of the method: (§3)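 Rat pharmacokinetics after a 1 mpk iv dose (n=3) and a 3 or 10 mpk oral dose (n=3).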

Rattus norvegicus [5] = assay: In vivo inhibition of COMT in Sprague-Dawley rat assessed as HVA levels in CSF at 10 mg/kg, po measured at 4 hrs post dose by LC-MS analysis relative to control; type: functional; parameters: scale not given: the % may be the effect or the level left
Summary of the method: (§4)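 Male Sprague Dawley rats (176–200 g on arrival) dosed orally at 10 mg/kg in Tween80/antifoam/methylcellulose suspension, 10 mL/kg, vehicle group as control (n=5–10). At 4 h under isoflurane, CSF drawn from cisterna magna. HVA and DOPAC quantified by LC-MS against standards in 0.01 M perchloric acid/aCSF with d5 internal standards. Reported as % of vehicle.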

[6] = Fraction unbound in rat plasma by equilibrium dialysis; type: ADME, cell-free
Summary of the method: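 Percent free drug in mouse or rat plasma, measured by equilibrium dialysis.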

[7] = Drug level in CSF of Sprague-Dawley rat at 10 mg/kg, po after 4 hrs by ES-UPLC analysis; type: ADME, organism-based, Cerebrospinal fluid; conditions: read-out: Drug uptake
Summary of the method: (§5)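 Sprague Dawley rats given 10 mg/kg po; CSF, plasma and brain collected at 4 h. Drug measured in CSF; free plasma and brain levels computed from total levels using plasma protein and brain tissue binding fractions. Free CSF derived from CSF binding by equilibrium dialysis with pooled rat CSF. Ratios taken from these values.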

[8] = Unbound drug level in brain of Sprague-Dawley rat at 10 mg/kg, po after 4 hrs by ES-UPLC analysis; type: ADME, organism-based; conditions: in vivo; summary of the method: as §5
[9] = target: T2, Catechol O-methyltransferase (Rattus norvegicus, UniProt P22734); assay: Inhibition of c-terminal hexa-His tagged rat MB-COMT expressed in HEK293 cell membrane homogenate using norepinephrine as substrate after 1 hr in presence of SAM by MTase glo methyltransferase assay; summary of the method: as §2
T2 sequence (P22734 whole entry): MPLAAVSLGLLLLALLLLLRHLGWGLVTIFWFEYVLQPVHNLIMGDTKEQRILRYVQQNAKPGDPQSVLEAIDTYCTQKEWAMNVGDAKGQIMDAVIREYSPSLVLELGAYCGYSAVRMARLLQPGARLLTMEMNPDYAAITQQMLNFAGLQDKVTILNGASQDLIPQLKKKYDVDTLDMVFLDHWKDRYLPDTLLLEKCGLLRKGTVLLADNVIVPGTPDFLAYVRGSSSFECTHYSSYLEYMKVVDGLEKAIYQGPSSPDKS

[10] = target: T2, Catechol O-methyltransferase; assay: Inhibition of c-terminal hexa-His tagged rat S-COMT expressed in HEK293-6E cell membrane homogenate using 7,8-dihydroxy-4-methylcoumarin as substrate after 1 hr in presence of SAM by MTase glo methyltransferase assay; summary of the method: as §1
[11] = Ratio of drug level in CSF of Sprague-Dawley rat to unbound plasma concentration in Sprague-Dawley rat at 10 mg/kg, po after 4 hrs by ES-UPLC analysis; type: ADME, organism-based; conditions: in vivo; summary of the method: as §5
Rattus norvegicus [12] = assay: Oral bioavailability in rat at 3/10 mg/kg; type: ADME, organism-based; conditions: in vivo; summary of the method: as §3
Rattus norvegicus [13] = assay: Volume of distribution at steady state in rat at 1 mg/kg, iv or 3/10 mg/kg, po; type: ADME, organism-based; conditions: in vivo; summary of the method: as §3
[14] = Efflux ratio of permeability in MDCK cells; type: ADME, cell-based, Canis lupus familiaris; conditions: dog
Summary of the method: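 Efflux ratio taken as […] transport across P-glycoprotein-expressing MDCK cells.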

[15] = Plasma concentration C57BL/6J mouse at 10 mg/kg, ip measured at 1 hr post dose; type: ADME, organism-based
Summary of the method: (§6)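 Male C57BL/6J mice (8 weeks), single ip injection of 10 mg/kg suspended in 0.1% Tween80/0.1% antifoam/1% methylcellulose at 10 mL/kg. Two mice per timepoint; at 1 h, plasma separated at 4 °C and brain homogenized in 4 volumes PBS pH 7.4. Total brain and plasma levels measured.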

[16] = Clearance in rat hepatocytes assessed as per million cells; type: ADME, cell-based, Hepatocyte; conditions: read-out: CLH
[17] = Protein binding in CSF of Sprague-Dawley rat at 2 uM by equilibrium dialysis; type: ADME, tissue-based, Cerebrospinal fluid; conditions: read-out: PB (converted)
Summary of the method: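 Binding in pooled rat CSF measured by equilibrium dialysis at 2 µM test concentration.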

[18] = Unbound plasma concentration in Sprague-Dawley rat 10 mg/kg, po after 4 hrs by ES-UPLC analysis; type: ADME, organism-based; conditions: in vivo; summary of the method: as §5
[19] = Ratio of drug level in CSF of Sprague-Dawley rat to unbound brain concentration in Sprague-Dawley rat at 10 mg/kg, po after 4 hrs by ES-UPLC analysis; type: ADME, organism-based; conditions: in vivo; summary of the method: as §5
[20] = Ratio of unbound drug level in CSF of Sprague-Dawley rat to unbound plasma concentration in Sprague-Dawley rat at 10 mg/kg, po after 4 hrs by ES-UPLC analysis; type: ADME, organism-based; conditions: CSF and plasma; summary of the method: as §5
[21] = Drug uptake in brain of C57BL/6J mouse at 10 mg/kg, ip measured at 1 hr post dose; type: ADME, organism-based; conditions: for concentration at 1 h: C57BL/6J, brain, read-out: Drug uptake; for Drug uptake: in vivo, 1 h, BLD = below limit of detection; summary of the method: as §6
Rattus norvegicus [22] = assay: In vivo inhibition of COMT in Sprague-Dawley rat assessed as DOPAC levels in CSF at 10 mg/kg, po measured at 4 hrs post dose by LC-MS analysis relative to control; type: functional; summary of the method: as §4
[23] = Apparent permeability of the compound in MDCK cells; type: ADME, cell-based, Canis lupus familiaris; conditions: dog

IC50 [1] [nM]	IC50 [2] [nM]	half-life [4] [h]	F (Rattus norvegicus [12]) [%]	Vdss (Rattus norvegicus [13]) [L/kg]	concentration at 1 h [15] [ng/mL]	hepatocyte CLint [16] [µL/min/1e6 cells]	concentration at 1 h [21] [ng/g]	SMILES	other results
501	20							Cc1ccc(S(=O)(=O)c2ccc(O)c3ncccc23)cc1	IC50 [3]: 20 nM
2510	2	7.7	32	0.41	6160	19	1910	O=S(=O)(c1cc(F)c(O)c2ncccc12)C1CCCC1	Activity (Rattus norvegicus [5]): 66%; Fu [6]: 0.2; concentration at 4 h [7]: 321 nM; Drug uptake(free) [8]: 12.8 nM; IC50 [9]: < 1 nM; IC50 [10]: 7940 nM; Ratio [11]: 16.5; efflux ratio [14]: 0.5; fraction unbound at 2 µM [17]: 0.43; Cp(f) [18]: 19 nM; Ratio [19]: 25; Kp uu at 4 h [20]: 7.3; CSF DOPAC level (% of vehicle) (Rattus norvegicus [22]): 218%
501	6.31	0.26	34	1.2	1740	36	518	Cc1ccc(S(=O)(=O)c2cc(F)c(O)c3ncccc23)cc1	
> 10000	200	8.9	23	0.23	16600	4	5660	O=S(=O)(c1ccc(F)cc1)c1cc(Cl)c(O)c2ncccc12	Fu [6]: 0.5; efflux ratio [14]: 0.8
1260	63.1				3540	46		O=S(=O)(c1ccc(C(F)(F)F)cc1)c1ccc(O)c2ncccc12	Drug uptake [21]: Bld
	3.16					255		O=S(=O)(c1ccc(O)c2ncccc12)N1CCC(c2ccc(F)cc2)C1 (stereo not given)	
6310	79.4	3.5	66	3.8	2540	12	1090	O=S(=O)(c1ccc(C(F)(F)F)cc1)c1cc(F)c(O)c2ncccc12	Fu [6]: 0.6; efflux ratio [14]: 1.1
1580	50.1				250	39	11	CCS(=O)(=O)c1ccc(O)c2ncccc12	
> 10000	> 10000							Cc1ccc(S(=O)(=O)c2cc(C(F)(F)F)c(O)c3ncccc23)cc1	
> 10000	316	0.31	45	0.67	9780	78	1690	Cc1ccc(S(=O)(=O)c2cc(Cl)c(O)c3ncccc23)cc1	Papp [23]: > 10 ×10⁻⁶ cm/s; efflux ratio [14]: 2.2
1580	3.98	4.5	100	3.5	5720	15	527	O=S(=O)(c1ccc(F)cc1)c1cc(F)c(O)c2ncccc12	Papp [23]: > 10 ×10⁻⁶ cm/s; Activity (Rattus norvegicus [5]): 86%; concentration at 4 h [7]: 127 nM; Drug uptake(free) [8]: 7.7 nM; IC50 [9]: < 1 nM; IC50 [10]: > 10000 nM; Ratio [11]: 2.6; efflux ratio [14]: 0.7; fraction unbound at 2 µM [17]: 0.47; Cp(f) [18]: 48 nM; Ratio [19]: 16; Kp uu at 4 h [20]: 1.2; CSF DOPAC level (% of vehicle) (Rattus norvegicus [22]): 173%
> 10000	1260							Cc1ccc(S(=O)(=O)c2cc(Br)c(O)c3ncccc23)cc1	

Further lines, the molecule ahead of its results:

SMILES	IC50 [1] [nM]	IC50 [2] [nM]	half-life [4] [h]	F (Rattus norvegicus [12]) [%]	Vdss (Rattus norvegicus [13]) [L/kg]	concentration at 1 h [15] [ng/mL]	hepatocyte CLint [16] [µL/min/1e6 cells]	concentration at 1 h [21] [ng/g]	other results
COc1ccc(S(=O)(=O)N2CCCC2)c2cccnc12		> 10000							
O=S(=O)(O)c1ccc(O)c2ncccc12									IC50 [3]: 6310 nM
O=S(=O)(c1ccc(O)c2ncccc12)C1CCCC1	501	6.31	0.18	24	1.8	173			Fu [6]: 0.5; Drug uptake [21]: Bld
O=S(=O)(c1cc(C(F)(F)F)c(O)c2ncccc12)C1CCCC1	> 10000	> 10000							
Cc1ccc(-c2ccc(O)c3ncccc23)cc1		251							
O=S(=O)(c1ccc(O)c2ncccc12)N1CCCC1	2000	7.94				68	177	10.5	
O=C(c1ccc(O)c2ncccc12)N1CCCC1		> 10000							
O=S(=O)(c1cc(Cl)c(O)c2ncccc12)C1CCCC1	7940	20	11	37	0.3	14700	18	2790	Activity (Rattus norvegicus [5]): 97%; Fu [6]: 0.5; concentration at 4 h [7]: 358 nM; Drug uptake(free) [8]: 5.6 nM; IC50 [9]: < 1 nM; IC50 [10]: > 10000 nM; Ratio [11]: 11; Cp(f) [18]: 32 nM; Ratio [19]: 64; CSF DOPAC level (% of vehicle) (Rattus norvegicus [22]): 213%
Cc1cc(S(=O)(=O)N2CCCC2)c2cccnc2c1O	3160	20				576	103	55	
O=S(=O)(c1cc(Cl)c(O)c2ncccc12)N1CCCC1	3160	10	8.6	33	0.8	16200	14	1150	Fu [6]: 0.5; efflux ratio [14]: 0.4
Cc1ccc(S(=O)(=O)c2cc(O)c3ncccc3c2)cc1									IC50 [3]: 1580 nM
Cc1ccc(C(=O)c2ccc(O)c3ncccc23)cc1		3980							
Oc1cccc2cccnc12 [OXYQUINOLINE]		1580							IC50 [3]: 3160 nM
